Screening results as filed in PubChem.
MC4R antag cAMP: MC4R antagonists of cAMP signaling, primary screen, cell-based, TR-FRET, antagonist arm of biased-ligand search. MC4R-expressing cells, MTII-stimulated cAMP, LANCE TR-FRET. inhibition, % at 6.5 µM. hit rate 0.48% among 360,000. AID 540295, 2011;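 active = inhibition above its plate's cutoff, the mean of tested wells on that plate plus 3 SD, cut at about 29% in these data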;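 note: 0% = Melanotan II alone and 100% = Melanotan II plus saturating MCL0020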
Target sequence (P32245 whole entry, looked up): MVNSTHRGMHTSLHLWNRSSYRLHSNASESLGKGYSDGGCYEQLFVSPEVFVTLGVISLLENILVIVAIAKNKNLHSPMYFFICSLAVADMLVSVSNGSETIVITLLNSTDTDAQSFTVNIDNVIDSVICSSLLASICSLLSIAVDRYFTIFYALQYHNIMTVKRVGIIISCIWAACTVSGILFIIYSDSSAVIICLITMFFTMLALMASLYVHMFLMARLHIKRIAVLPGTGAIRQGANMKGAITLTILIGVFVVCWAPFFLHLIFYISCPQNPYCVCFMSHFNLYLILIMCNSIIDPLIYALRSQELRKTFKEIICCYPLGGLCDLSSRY
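Assay system: U2OS-MC4R stable cell line; Also added: Melanotan II; Technique: Eu-cAMP/anti-cAMP TR-FRET, emission 671 nm; Times: 30-min compound, 1-h challenge, 1-h detection, room temperature.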
TMEM16A act: TMEM16A chloride channel activators or potentiators, primary screen, cell-based, HTS | Anoctamin-1 (Mus musculus), Q8BHY3 | hit rate 0.3% among 340,000 | AID 623877, 2012 | HEK293 TMEM16A/YFP-H148Q/I152L, iodide quench fluorescence; stronger effect = lower value | B-score at 10 µM;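 active = fluorescence-ratio B-score plate-corrected deviation score at least 3 library SD below zero, with starting fluorescence score within 5 deviations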;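 note: channel opened by trigger with iodide after compound preincubation; score built on the fluorescence ratio of max minus min over baseline; more negative score means more quench and so TMEM16A activation or potentiation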
Beta cell apopt: inhibitors of cytokine-induced beta cell apoptosis, primary screen, luminescence; hit rate 0.8% among 300,000; AID 435005, 2010; protection from apoptosis, % (concentration not given with the values); INS-1E cytokine-induced death, ATP luminescence, 48 h; percent of positive-control rescue, neutral wells zero;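 active = Every replicate reaches about 75%, or at least half do and their mean reaches it too, limit read from the data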;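 note: 0% = cytokine-treated negative control wells and 100% = positive control rescue; higher means more ATP so stronger rescue from cytokine killing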
MC4R barr agon: MC4R agonists recruiting beta-arrestin, primary screen, cell-based, luminescence, agonist arm of biased-ligand search. U2OS MC4R beta-arrestin complementation; percent of melanotan II response, DMSO zero. hit rate 0.98% among 360,000. activation, % at 8.9 µM. Melanocortin receptor 4 (Homo sapiens), P32245. AID 540308, 2011;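 active = activation above a per-plate cutoff, the mean activation of sample wells on that plate plus 3 SD, cut at about 8% in these data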
ANO1 block: TMEM16A chloride channel inhibitors, primary screen, cell-based, HTS; normalized B-score (activity score, 25-100; higher = stronger inhibition) at 10 µM; hit rate 1.2% among 310,000; AID 588511, 2011; HEK293 TMEM16A/YFP iodide influx fluorescence, ionomycin;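 active = ratio plate-corrected score three or more library SD toward inhibition, starting fluorescence score within five deviations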;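 note: score derived from kinetic fluorescence span divided by baseline fluorescence per well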
CSC inhib: cancer stem cell viability inhibitors, primary screen, luminescence; cancer stem cell-like cells viability; inhibition, % at 7.5 µM; hit rate 1.1% among 300,000; in the data active = inhibition above about 75%; tested in HMLE shEcad cells
MC4R barr conf: MC4R beta-arrestin agonists, retest, confirmation, cell-based, luminescence, U2OS; shares compounds with MC4R barr agon; U2OS MC4R beta-arrestin recruitment; scaled DMSO 0%, Melanotan II 100%; activation, % at 8.9 µM; hit rate 31% among 2,400; AID 602192, 2012;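 active = mean activation across replicates above the hit cutoff set in the earlier primary screen, cut at about 8% in these data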
MOR DOR agonist: agonists of MOR-DOR heterodimerization, counter-screen for MC4R biased agonist project, cell-based, luminescence | shares compounds with MC4R barr agon | U2OS PathHunter beta-arrestin, beta-gal luminescence; percent of deltorphin B response, DMSO zero | activation, % at 9.2 µM | hit rate 5.8% among 2,400;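 active = mean activation across replicates exceeds the hit threshold derived in the earlier primary screen, cut at about 18% in these data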;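 note: 100% = deltorphin B at 0.9 µM final and 0% = DMSO alone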
The depositor's hits bear a star; i = inactive; nt = no result given. Rows were chosen to be rich in hits. Some 3.8% of all compounds tested hit in one or more screens of this group.

SMILES	MC4R antag cAMP	TMEM16A act	Beta cell apopt	MC4R barr agon	ANO1 block	CSC inhib	MC4R barr conf	MOR DOR agonist
COC(=O)C(C(C)=O)C1=C/C(=N\S(=O)(=O)c2ccc(C)cc2)c2ccccc2C1=O (centres undefined)	10.2	i	1.1	-3.0	i	16.7	nt	nt
COc1ccc(-c2cc(NC=O)c3ncc(-c4ccc(C(C)=O)cc4)n3c2)cn1	3.2	nt	nt	17.3*	nt	nt	15.7*	4.2
Cc1nc2c(sc(=S)n2Cc2ccco2)c(=O)n1CC(=O)Nc1ccc(F)cc1	12.6	i	5.1	15.2*	i	0.3	1.1	5.8
O=C(COc1ccc(-c2nnco2)cc1)NCc1ccccc1Cl	-1.8	i	-2.3	-1.0	i	-8.2	nt	nt
CCOc1ccc(-c2cc(CCCC(=O)NCCc3ccc(OC)c(OC)c3OC)no2)cc1	7.2	i	-2.6	24.0*	i	-21.8	0.5	10.4
Cc1ccc(C)c(OCc2ccc(C(=O)Nc3ccc([N+](=O)[O-])cn3)o2)c1	3.9	i	0.0	15.8*	nt	19.5	-0.8	4.5
O=C(OCC(=O)c1c[nH]c2ccccc12)c1ccco1	-5.5	i	-2.1	-1.3	i	-8.1	nt	nt
Cc1ccc(N2C(=O)/C(=C/c3ccco3)SC2=S)cc1	-1.0	i	-6.5	22.9*	i	-8.6	4.3	5.0
CCCCOc1ccc(C(=O)N/C(=C\c2cccc([N+](=O)[O-])c2)C(=O)OCc2ccco2)cc1	9.8	i	1.7	19.6*	i	9.3	-0.6	2.0
COc1cc(CN2CCN(c3cccc(C)c3C)CC2)cc(Br)c1O	-16.9	i	2.9	11.7*	i	57.5	0.4	6.5
COc1cc(-c2nc(-c3ccccc3)c(-c3ccc(F)cc3)[nH]2)cc2c1OCO2	12.5	i	12.1	12.4*	i	-5.1	3.4	9.6
CSc1nc(N)nc2c1ncn2CC(=O)NCCCc1ccccc1	3.8	i	23.3	0.2	nt	nt	nt	nt
O=C(O)c1ccsc1Cc1cccs1	-3.9	nt	nt	0.2	nt	nt	nt	nt
Cc1ccc(NC(=O)c2ccc(NCc3ccco3)c([N+](=O)[O-])c2)cc1Cl	2.8	i	14.0	10.9*	i	-22.1	24.8*	26.0*
O=C(CCSc1nnc2ccc3ccccc3n12)Nc1ccc(F)cc1	8.2	i	1.3	39.3*	i	nt	4.0	7.6
OCc1cn(-c2ccccc2)nc1-c1ccc(-c2nn(-c3ccccc3)cc2CO)cc1	1.9	i	7.9	7.5	i	nt	nt	nt
N#CC(=Cc1ccccn1)c1nc(-c2ccc(Cl)cc2)cs1	0.8	nt	nt	17.3*	nt	nt	3.1	3.5
COc1ccccc1C(=O)Nc1ccc2oc(-c3ccc(F)cc3)nc2c1	4.4	i	5.4	17.5*	i	-3.1	5.8	2.5
Cc1ccc(C)c(C(=O)COC(=O)c2n[nH]c3ccccc23)c1	-13.9	i	-5.7	16.4*	nt	11.9	16.1*	8.5
Nc1cccnc1Oc1ccc(F)cc1	5.5	i	4.9	-0.8	i	-5.9	nt	nt
Clc1cccc(-c2cc3nc(NCCOc4ccccc4)ccn3n2)c1	1.7	nt	nt	10.6*	nt	nt	1.7	3.9
COc1cc(S(=O)(=O)Nc2ccccc2C(=O)N2CCCCC2)ccc1NC(C)=O	13.3	i	-3.3	-2.2	nt	nt	nt	nt
Cc1cc(C)c(C)c(S(=O)(=O)N2CCC(C(=O)NC3=NCCS3)CC2)c1C	2.7	i	nt	-3.9	nt	nt	nt	nt
O=C(CNC(=O)c1ccc(C(F)(F)F)cc1)NC1CC1	-1.2	i	-2.1	-2.0	nt	-5.9	nt	nt
O=C(CSc1nc(-c2ccc(F)cc2)cs1)Nc1ccccn1	-3.5	i	2.8	24.0*	i	4.3	2.0	13.5
SMILES	MC4R antag cAMP	TMEM16A act	Beta cell apopt	MC4R barr agon	ANO1 block	CSC inhib	MC4R barr conf	MOR DOR agonist
CCn1cc(CCCC(=O)NCc2ccc(OC)cc2)c2ccccc21	-4.1	i	-5.6	0.6	i	-4.6	nt	nt
CC(Oc1cccc(Cl)c1)C(=O)Nc1cc(Cl)ccc1N1CCOCC1 (centres undefined)	2.0	i	11.2	-1.4	i	2.3	nt	nt
CC(=O)c1c(C)[nH]c(C(=O)OCC(=O)N(CC(C)C)C2CCS(=O)(=O)C2)c1C (centres undefined)	9.0	i	nt	0.1	nt	nt	nt	nt
COc1cc2nc(SCC(=O)NCc3ccco3)n(Cc3ccc(Cl)cc3)c(=O)c2cc1OC	-2.3	i	-9.0	13.1*	i	nt	-1.8	11.3
CC(C)(C)c1ccc(C(=O)NCc2ccc(Cl)cc2)cc1	-5.2	i	-8.2	3.0	i	4.0	nt	nt
O=C(CSc1nnnn1-c1ccc(C(=O)O)cc1)NC1CC1	-0.9	i	0.1	-1.2	i	-4.7	nt	nt
CN(C)CCCN(C(=O)CCc1ccccc1)c1nc2ccc(F)cc2s1	-2.4	i	1.1	-0.9	i	nt	nt	nt
O=C(NC1CCCCC1)C(c1cccs1)N(C(=O)C(F)(F)F)c1ccccc1 (centres undefined)	3.9	i	nt	27.1*	i	nt	4.7	6.5
CCN1CCN(c2ccc(S(=O)(=O)N3CCCCC3)cc2NC(=O)c2cc3ccccc3o2)CC1	-0.6	i	4.5	-1.8	i	-3.8	nt	nt
Cc1csc2nc(O)c(C(=O)NCCC3=CCCCC3)c(=O)n12	-3.8	i	nt	14.3*	i	-13.2	-0.9	2.9
Cc1nc(C(=O)O)cc([N+](=O)[O-])c1C	9.7	nt	nt	0.3	nt	nt	nt	nt
COc1cc(OC)c(NC(=O)c2c(-c3ccccc3)noc2C)cc1Cl	7.7	i	4.8	24.6*	i	-7.9	5.5	6.1
